Source: ChEMBL document CHEMBL1148756, “Discovery of 3,3'-(2,4-diaminopteridine-6,7-diyl)diphenol as an isozyme-selective inhibitor of PI3K for the treatment of ischemia reperfusion injury associated with myocardial infarction” (J Med Chem, 2007)
Calls of active or inactive are those of the source. The calls are words filed in the database; no cut-off is given here.

What was measured:
[1] = molecular target: Phosphatidylinositol 4,5-bisphosphate 3-kinase catalytic subunit gamma isoform (Homo sapiens, UniProt P48736); assay: Inhibition of recombinant PI3Kgamma
Procedure, shortened: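 Luminescence kinase assay with recombinant PI3K p120 gamma (250-500 ng/well), ambient temperature, in 20 mM Tris pH 7.4, 4 mM MgCl2, 10 mM NaCl, 50 µM PIP2 substrate. Compound added in DMSO at 100 to 0.001 µM final. ATP added from a 3 µM stock. Stopped after 90 min with Kinase-Glo and read by luminescence. IC50 from nonlinear curve fit.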

[2] = Plasma concentration in Sprague-Dawley rat at 5.0 mg/kg, iv; assay type: ADME, organism-based; set-up: dose 5 mg/kg, route intravenous
Procedure, shortened: (§1)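 Male Sprague-Dawley rats (200-250 g, N = 5 per dose) were given a single iv tail bolus of 0.5 or 5 mg/kg in aqueous 9.5% Captisol. Jugular-catheter blood was drawn at 5, 15, 30 min and 1, 2, 4, 6, 8, 24 h. Plasma was acetonitrile-extracted and quantified by LC/MS/MS (calibration 1-10 000 ng/mL). Parameters were derived noncompartmentally, with CL = dose/AUC(0-inf) and Vdss = CL × MRT.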

[3] = Plasma concentration in Sprague-Dawley rat at 0.5 mg/kg, iv; assay type: ADME, organism-based; set-up: dose 0.5 mg/kg, route intravenous; procedure, shortened: as §1
[4] = molecular target: Serine/threonine-protein kinase mTOR (Homo sapiens) (UniProt P42345); assay: Inhibition of VEGF-induced phosphorylation of mTOR at 10 uM
Procedure, shortened: (§2)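 HUVECs (passage 2-4) were serum-starved for 4 h in EBM-2, then exposed for 10 min to 20 ng/mL recombinant human VEGF with or without 10 µM compound in DMSO. Cells were PBS-rinsed and lysed in RIPA, and lysates were normalized by BCA. Samples were screened externally by Western-blot-based antibody panels covering 73 phosphorylated kinases.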

[5] = AUC (0 to infinity) in Sprague-Dawley rat at 0.5 mg/kg, iv; assay type: ADME, organism-based; set-up: time infinity, dose 0.5 mg/kg, route intravenous; conditions: plasma
Procedure, shortened: (§3)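 Male Sprague-Dawley rats (200-250 g, N = 5 per dose) given a single iv tail bolus in aqueous 9.5% Captisol. Serial plasma was taken via jugular catheter from 5 min to 24 h. Samples were acetonitrile-extracted with internal standard and quantified by LC/MS/MS (calibration 1-10 000 ng/mL). AUC(0-inf) came from noncompartmental analysis.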

[6] = AUC (0 to infinity) in Sprague-Dawley rat at 5.0 mg/kg, iv; assay type: ADME, organism-based; set-up: time infinity, dose 5 mg/kg, route intravenous; conditions: plasma; procedure, shortened: as §3
[7] = Cmax in Sprague-Dawley rat at 0.5 mg/kg, iv; assay type: ADME, organism-based; set-up: dose 0.5 mg/kg, route intravenous; conditions: in vivo; procedure, shortened: as §1
[8] = Half life in Sprague-Dawley rat at 0.5 mg/kg, iv; assay type: ADME, organism-based; set-up: dose 0.5 mg/kg, route intravenous; conditions: in vivo; procedure, shortened: as §1
HUVEC = assay: Inhibition of VEGF-induced VE-cadherin phosphorylation in HUVEC cells by Western blot at 10 uM; assay type: cell-based; conditions: Homo sapiens
Procedure, shortened: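 Serum-starved HUVECs were pretreated for 15 min with compound (0.125-10 µM) or vehicle, then given 20 ng/mL recombinant VEGF for 5 min. RIPA lysates were loaded at equal protein (BCA, with β-actin as loading control) on SDS-PAGE. Blots were probed for phospho-VE-cadherin, stripped, and reprobed for total VE-cadherin.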

[9] = Half life in Sprague-Dawley rat at 5.0 mg/kg, iv; assay type: ADME, organism-based; set-up: dose 5 mg/kg, route intravenous; conditions: in vivo; procedure, shortened: as §1
[10] = Clearance in Sprague-Dawley rat at 0.5 mg/kg, iv; assay type: ADME, organism-based; set-up: dose 0.5 mg/kg, route intravenous; conditions: in vivo; procedure, shortened: as §1
[11] = Volume of distribution at steady state in Sprague-Dawley rat at 5.0 mg/kg, iv; assay type: ADME, organism-based; set-up: dose 5 mg/kg, route intravenous; conditions: in vivo, read-out: Vdss; procedure, shortened: as §1
[12] = Clearance in Sprague-Dawley rat at 5.0 mg/kg, iv; assay type: ADME, organism-based; set-up: dose 5 mg/kg, route intravenous; conditions: in vivo; procedure, shortened: as §1
[13] = molecular target: Ribosomal protein S6 kinase beta-1 (Homo sapiens) (UniProt P23443); assay: Inhibition of VEGF-induced phosphorylation of p70S6 at 10 uM; procedure, shortened: as §2
Ribosomal protein S6 kinase beta-1 (Homo sapiens), sequence (P23443 whole entry, looked up): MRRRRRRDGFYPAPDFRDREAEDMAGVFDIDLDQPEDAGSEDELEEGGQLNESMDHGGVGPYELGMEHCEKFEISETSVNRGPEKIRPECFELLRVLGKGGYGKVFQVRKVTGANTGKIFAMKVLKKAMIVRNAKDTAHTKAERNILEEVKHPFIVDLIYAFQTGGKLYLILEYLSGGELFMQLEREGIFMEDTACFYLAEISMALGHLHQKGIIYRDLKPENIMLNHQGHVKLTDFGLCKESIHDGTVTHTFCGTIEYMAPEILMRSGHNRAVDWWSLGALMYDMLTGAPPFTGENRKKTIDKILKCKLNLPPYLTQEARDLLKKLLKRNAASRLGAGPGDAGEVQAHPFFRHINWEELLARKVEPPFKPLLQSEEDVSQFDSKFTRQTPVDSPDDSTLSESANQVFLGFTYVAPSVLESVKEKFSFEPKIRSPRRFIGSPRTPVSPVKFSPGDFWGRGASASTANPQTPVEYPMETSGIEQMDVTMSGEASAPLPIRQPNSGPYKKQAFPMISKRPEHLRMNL

[14] = Cmax in Sprague-Dawley rat at 5.0 mg/kg, iv; assay type: ADME, organism-based; set-up: dose 5 mg/kg, route intravenous; conditions: in vivo; procedure, shortened: as §1
[15] = Volume of distribution at steady state in Sprague-Dawley rat at 0.5 mg/kg, iv; assay type: ADME, organism-based; set-up: dose 0.5 mg/kg, route intravenous; conditions: in vivo, read-out: Vdss; procedure, shortened: as §1
[16] = molecular target: RAC-alpha serine/threonine-protein kinase (Homo sapiens) (UniProt P31749); assay: Inhibition of FGF-induced AKT phosphorylation in HUVEC cells by Western blot at 10 uM; assay type: cell-based
RAC-alpha serine/threonine-protein kinase (Homo sapiens), sequence (P31749 whole entry): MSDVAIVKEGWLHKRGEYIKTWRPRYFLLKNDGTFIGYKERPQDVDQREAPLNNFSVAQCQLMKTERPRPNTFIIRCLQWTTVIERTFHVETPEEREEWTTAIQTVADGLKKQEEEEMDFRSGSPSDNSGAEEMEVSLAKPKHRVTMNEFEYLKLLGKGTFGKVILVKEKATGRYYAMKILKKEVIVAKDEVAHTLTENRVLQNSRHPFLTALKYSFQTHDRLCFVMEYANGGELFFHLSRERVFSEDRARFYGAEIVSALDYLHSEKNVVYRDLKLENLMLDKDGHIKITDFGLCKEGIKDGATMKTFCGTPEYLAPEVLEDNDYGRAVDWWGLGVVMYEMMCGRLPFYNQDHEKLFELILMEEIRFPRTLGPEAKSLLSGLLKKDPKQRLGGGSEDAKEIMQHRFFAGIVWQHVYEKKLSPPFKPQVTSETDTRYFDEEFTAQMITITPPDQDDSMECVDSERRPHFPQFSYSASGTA
Procedure, shortened: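 Serum-starved HUVECs were pretreated for 15 min with compound (0.125-10 µM) or vehicle, then stimulated for 5 min with 20 ng/mL recombinant bFGF. Cells were lysed in RIPA, protein was normalized by BCA, and lysates were run on SDS-PAGE. Blots were probed for phospho-Akt, stripped, and reprobed for total Akt.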

| IC50 [1] [µM] | Activity [1] | Structure (SMILES) | also measured |
| --- | --- | --- | --- |
| 2.7 |  | Nc1nc(N)c2nc(-c3ccc(O)cc3)c(-c3ccc(O)cc3)nc2n1 |  |
| 4.7 |  | Nc1nc(N)c2ncc(-c3ccc(O)cc3)nc2n1 |  |
| 17 |  | Nc1ccc2nc(-c3cccc(O)c3)c(-c3cccc(O)c3)nc2c1 |  |
| 4 |  | Nc1ncnc2nc(-c3cccc(O)c3)c(-c3cccc(O)c3)nc12 |  |
| 8.5 |  | Nc1nc(N)c2nc(-c3ccccc3)c(-c3ccccc3)nc2n1 |  |
|  | inactive | Nc1cncc2nc(-c3cccc(O)c3)c(-c3cccc(O)c3)nc12 |  |
| 4 |  | Nc1ncnc2nc(-c3ccc(O)cc3)c(-c3ccc(O)cc3)nc12 |  |
|  | inactive | Nc1ccc2nc(-c3cccc(O)c3)c(-c3cccc(O)c3)nc2n1 |  |
|  | inactive | Nc1ccc2nc(-c3ccc(O)cc3)c(-c3ccc(O)cc3)nc2n1 |  |
| 46 |  | Oc1cccc(-c2nc3nc(O)nc(O)c3nc2-c2cccc(O)c2)c1 |  |
| 9 |  | Oc1cccc(-c2nc3cncnc3nc2-c2cccc(O)c2)c1 |  |
|  | inactive | Nc1ccc2nc(-c3ccc(O)c(O)c3)c(-c3ccc(O)c(O)c3)nc2n1 |  |
| 1.2 |  | Nc1nc(N)c2nc(-c3ccc(O)cc3)cnc2n1 |  |
|  | inactive | Nc1cncc2nc(-c3ccc(O)cc3)c(-c3ccc(O)cc3)nc12 |  |

Second part, the compound before the results:

| Structure (SMILES) | IC50 [1] [µM] | Activity [1] | also measured |
| --- | --- | --- | --- |
| Nc1nc(N)c2nc(-c3cccc(O)c3)c(-c3cccc(O)c3)nc2n1 [TG100-115] |  |  | C0 [2]: 7730 ng/mL; C0 [3]: 713 ng/mL; Activity [4]: Active; AUC(0-inf) [5]: 124 ng·h/mL; AUC(0-inf) [6]: 1380 ng·h/mL; Cmax [7]: 363 ng/mL; half-life [8]: 24 min; Activity (HUVEC): Active; half-life [9]: 48 min; clearance [10]: 71 mL/min/kg; Vd [11]: 4.4 L/kg; clearance [12]: 66 mL/min/kg; Activity [13]: Active; Cmax [14]: 3330 ng/mL; Vd [15]: 2.3 L/kg; Activity [16]: Dose-dependent effect |
| Nc1nc(N)c2nc(-c3ccc(O)c(O)c3)cnc2n1 | 0.195 |  |  |
| CCN(CC)CCOc1cccc(-c2nc3nc(N)nc(N)c3nc2-c2cccc(OCCN(CC)CC)c2)c1 |  | inactive |  |
| Oc1cccc(-c2nc3nc(NCCCN4CCOCC4)nc(NCCCN4CCOCC4)c3nc2-c2cccc(O)c2)c1 |  | inactive |  |
| CCOP(=O)(OCC)Oc1cccc(-c2nc3nc(N)nc(N)c3nc2-c2cccc(OP(=O)(OCC)OCC)c2)c1 |  | inactive |  |
| Nc1nc(NCCCN2CCOCC2)c2nc(-c3cccc(O)c3)c(-c3cccc(O)c3)nc2n1 | 51 |  |  |
| COc1cccc(-c2nc3nc(N)nc(N)c3nc2-c2cccc(OC)c2)c1 | 12.6 |  |  |
| Nc1nc(N)c2ncc(-c3cccc(O)c3)nc2n1 | 3 |  |  |
| Nc1ncnc2nc(-c3ccc(O)c(O)c3)cnc12 | 5.1 |  |  |
| Nc1nc(N)c2nc(-c3cccc(OCC(O)CO)c3)c(-c3cccc(OCC(O)CO)c3)nc2n1 (stereo unspecified) | 32.7 |  |  |
| Nc1ncnc2ncc(-c3ccc(O)c(O)c3)nc12 | 1.3 |  |  |
| Nc1nc(N)c2ncc(-c3ccc(O)c(O)c3)nc2n1 | 5.9 |  |  |
